Compound activity as filed in PubChem BioAssay.
The list is not random: actives were taken first. Their share in the collection is about 3.5%.
MrgX1 allo act: human MrgX1 positive allosteric modulation, primary screen | Q96LB2 | MrgX1-HEK293, Fluo-4 calcium flux, FDSS; stronger effect = higher value | B-score at 10 µM | 310,000 compounds, 0.63% hits | AID 588675;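 active = plate-corrected calcium response at least 3 library SD above typical, normal starting fluorescence, not activating the receptor alone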;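 also: compound read alongside a low EC10 to EC30 dose of BAM8-22 agonist; peak minus trough fluorescence over baseline measured at the second addition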
Target sequence (Q96LB2 whole entry, looked up): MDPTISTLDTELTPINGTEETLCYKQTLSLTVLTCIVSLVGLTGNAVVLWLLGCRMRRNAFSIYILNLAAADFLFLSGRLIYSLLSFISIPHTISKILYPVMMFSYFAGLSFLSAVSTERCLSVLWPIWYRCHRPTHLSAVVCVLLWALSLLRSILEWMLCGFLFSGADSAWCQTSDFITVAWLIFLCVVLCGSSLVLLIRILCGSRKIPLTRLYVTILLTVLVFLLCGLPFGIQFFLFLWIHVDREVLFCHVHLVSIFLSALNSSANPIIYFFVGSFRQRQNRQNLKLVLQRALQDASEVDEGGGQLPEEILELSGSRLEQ
RGS4 inh: inhibitors of human RGS4. P49798. HEK293 M3R/RGS4 inducible, Fluo-4 calcium flux; stronger effect = higher value; triggered by carbachol at its EC20. B-score at 10 µM. 310,000 compounds, 0.45% hits. AID 463165;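 active = B-score, a plate-corrected calcium signal, over three deviations above library mean, with baseline fluorescence within five deviations of library mean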;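 also: RGS4 expression induced by doxycycline in cells with stable M3 receptor; B-score is computed from the integrated fluorescence ratio over baseline after carbachol; higher B-score means a larger calcium signal and so more RGS4 inhibition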
Target sequence (P49798 whole entry, looked up): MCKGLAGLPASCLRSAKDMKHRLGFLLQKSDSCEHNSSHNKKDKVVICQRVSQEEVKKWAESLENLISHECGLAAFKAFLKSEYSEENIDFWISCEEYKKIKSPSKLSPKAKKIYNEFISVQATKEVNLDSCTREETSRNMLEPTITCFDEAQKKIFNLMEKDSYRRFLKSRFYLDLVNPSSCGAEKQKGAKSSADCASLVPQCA
MrgX1 antag: antagonists of human MrgX1 receptor. Q96LB2. MRGX1-HEK293 calcium flux, Fluo-4, BAM8-22 antagonism; stronger effect = lower value. B-score at 10 µM. 310,000 compounds, 1.3% hits;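 active = calcium-response B-score plate-corrected more than 3 library SD below zero, starting fluorescence within 5 deviations, no agonist response on first addition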;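 also: peak minus trough fluorescence over baseline after final BAM8-22 challenge near maximal dose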
RGS4 act: RGS4 potentiation or activation; HEK293 M3R/inducible RGS4, carbachol calcium flux Fluo4; stronger effect = lower value; AID 463111; B-score at 10 µM; 310,000 compounds, 0.92% hits;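 active = B-score of the integrated calcium signal more than 4 SD below the library mean, with starting fluorescence not abnormally high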;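 also: negative B-score means reduced calcium response which marks RGS4 activation or potentiation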
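Also added: carbachol at ECmax as muscarinic agonist stimulus; Assay system: HEK293 cells with stable M3R and inducible RGS4; Timing: overnight RGS4 induction, 30 min dye load 37 °C, 20 min compound RT; Measured by: Fluo4-AM (2 µM) calcium-flux fluorescence, kinetic read.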
MrgX1 agonist: activates human MrgX1 receptor signaling | Q96LB2 | MrgX1-HEK293 cells, Fluo-4 calcium fluorescence, agonist mode; stronger effect = higher value | B-score at 10 µM | 310,000 compounds, 0.44% hits | AID 588627;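 active = calcium response B-score plate-corrected fluorescence ratio at least 3 library SD, with starting fluorescence B-score inside 5 SD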
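Test system: Stable human MrgX1 HEK293 cell line | Schedule: Overnight plating before 1 h dye loading | Read-out basis: Baseline-normalised fluorescence change ratio, B-scored | Detection: Kinetic calcium dye fluorescence, Fluo-4 NW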
MrgX1 PAM conf: reconfirmed allosteric activator of human MrgX1 receptor | shares compounds with MrgX1 allo act | MrgX1-HEK293, Fluo-4 calcium fluorescence, FDSS | activation (ratio percentage), % at 10 µM | 1,200 compounds, 13% hits | AID 602413;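 active = ratio at least 3 SD above the weak peptide control, stable starting fluorescence, no direct agonism earlier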;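 also: compound followed by low BAM8-22 agonist challenge near EC20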
HEK293 Ca flux: MrgX1 antagonist counter-screen hit in parental HEK293 cells. shares compounds with MrgX1 antag. Fluo-4 calcium fluorescence, FDSS. fluorescence ratio F(max-min)/F0 at 10 µM. 4,000 compounds, 2% hits. AID 624111;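 active = duplicate-averaged calcium fluorescence ratio at least three times the standard deviation of buffer wells, a nonspecific response in parental cells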
HEK293 Ca counter: activity in parental HEK293 cells without MrgX1 | shares compounds with MrgX1 antag | parental HEK293 calcium flux, Fluo-4 fluorescence ratio; stronger effect = higher value | fluorescence ratio F(max-min)/F0 at 10 µM | 4,000 compounds, 0.4% hits;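 active = calcium fluorescence ratio, averaged over duplicates, at least 3 SD of the buffer-well ratio, meaning a nonspecific response in receptor-free cells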;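 also: untransfected parental HEK293 lacking MrgX1 used as counterscreen for MrgX1 allosteric activators; fluorescence change taken during the second addition on a kinetic imager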
HEK293 Ca cntr2: activity in parental HEK293 cells lacking MrgX1 receptor | Fluo-4 calcium fluorescence (FDSS); stronger effect = higher value | shares compounds with MrgX1 antag | fluorescence ratio F(max-min)/F0 at 10 µM | 4,000 compounds, 8.7% hits;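 active = calcium fluorescence ratio at least three times the spread of buffer wells, meaning a non-specific response in parental cells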
The depositor's hits bear a star.

What do the screens show for `O=c1[nH]c(/C=C/c2ccc3c(c2)OCO3)c([N+](=O)[O-])c(=O)[nH]1`?
MrgX1 allo act: inactive; RGS4 inh: inactive; MrgX1 antag: inactive; RGS4 act: inactive; MrgX1 agonist: inactive

Results for CCOc1ccccc1Nc1ccnc2cc(Cl)ccc12 ?
MrgX1 allo act: 11*; RGS4 inh: inactive; MrgX1 antag: inactive; RGS4 act: inactive; MrgX1 agonist: inactive; MrgX1 PAM conf: inactive; HEK293 Ca flux: inactive; HEK293 Ca counter: inactive; HEK293 Ca cntr2: inactive

Results for COc1ccc(OCC(=O)N2CCN(S(=O)(=O)c3ccc(Cl)cc3)CC2)cc1 ?
MrgX1 allo act: 14*; RGS4 inh: inactive; MrgX1 antag: inactive; RGS4 act: inactive; MrgX1 agonist: inactive; MrgX1 PAM conf: inactive; HEK293 Ca flux: inactive; HEK293 Ca counter: inactive; HEK293 Ca cntr2: inactive

What do the screens show for `Cc1csc(=O)n1CC(=O)OCC(=O)Nc1ccc(Cl)cc1F`?
MrgX1 allo act: inactive; RGS4 inh: inactive; MrgX1 antag: inactive; RGS4 act: inactive; MrgX1 agonist: inactive

Results for Cc1ccc(NC(=O)c2ccc(NS(=O)(=O)c3c(C)noc3C)cc2)cc1C ?
MrgX1 allo act: 13*; RGS4 inh: inactive; MrgX1 antag: inactive; RGS4 act: inactive; MrgX1 agonist: inactive; MrgX1 PAM conf: 2.3%*; HEK293 Ca flux: inactive; HEK293 Ca counter: inactive; HEK293 Ca cntr2: inactive

How did O=C1CC(NCc2ccc(F)cc2)C(=O)N1c1ccccc1 (configuration not stated) do in these assays?
MrgX1 allo act: 8.1*; RGS4 inh: inactive; MrgX1 antag: inactive; RGS4 act: inactive; MrgX1 agonist: inactive; MrgX1 PAM conf: inactive; HEK293 Ca flux: inactive; HEK293 Ca counter: inactive; HEK293 Ca cntr2: inactive

What do the screens show for `CC(=O)COc1cc(C)cc2oc(=O)cc(-c3ccccc3)c12`?
MrgX1 allo act: inactive; RGS4 inh: inactive; MrgX1 antag: inactive; RGS4 act: inactive; MrgX1 agonist: inactive

What do the screens show for `COc1cc(SC)ccc1C(=O)NCc1ccc(C)cc1`?
MrgX1 allo act: 6.5*; RGS4 inh: inactive; MrgX1 antag: inactive; RGS4 act: inactive; MrgX1 agonist: inactive; MrgX1 PAM conf: inactive; HEK293 Ca flux: inactive; HEK293 Ca counter: inactive; HEK293 Ca cntr2: inactive

How did CC(C)c1ccc(NS(=O)(=O)c2ccc(N3C(=O)CCC3=O)cc2)cc1 do in these assays?
MrgX1 allo act: inactive; RGS4 inh: inactive; MrgX1 antag: inactive; RGS4 act: inactive; MrgX1 agonist: inactive

Results for COc1ccc(NC(=S)NNC(=O)CNc2ccc(Cl)cc2)cc1 ?
MrgX1 allo act: inactive; RGS4 inh: inactive; MrgX1 antag: inactive; RGS4 act: inactive; MrgX1 agonist: inactive

What do the screens show for `Cc1nc(SCC(=O)Nc2ccccc2Cl)oc1C`?
MrgX1 allo act: inactive; RGS4 inh: inactive; MrgX1 antag: inactive; RGS4 act: inactive; MrgX1 agonist: inactive

How did CC(C)(C)c1csc(SCC(=O)Nc2ccc(Cl)cn2)n1 do in these assays?
MrgX1 allo act: 19*; RGS4 inh: inactive; MrgX1 antag: inactive; RGS4 act: inactive; MrgX1 agonist: inactive; MrgX1 PAM conf: 5.1%*; HEK293 Ca flux: inactive; HEK293 Ca counter: inactive; HEK293 Ca cntr2: inactive

What do the screens show for `COCCCn1c(=O)c2sccc2n(Cc2cc(C(=O)OC)ccc2OC)c1=O`?
MrgX1 allo act: inactive; RGS4 inh: inactive; MrgX1 antag: inactive; RGS4 act: inactive; MrgX1 agonist: inactive
